System: alkaline phosphatase
Test: Enzyme inhibition kinetic study
Format: biochemical
Conditions: inhibitor 0.00, 1.15, 2.30, 4.60 and 9.20 μM; substrate p-NPP
Procedure, shortened: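 Enzyme, buffer and pre-incubation were as in the AP inhibition assay. p-NPP was used at 10, 5, 2.5, […] and 0.625 mM. Maximum initial velocities came from the linear part of absorbance over up to 10 min. Inhibition type was assigned from Lineweaver–Burk plots of 1/V vs. 1/[S].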

With `COc1ccc(C=C2Oc3cc(Cl)cc([N+](=O)[O-])c3C2=O)cc1` [Compound 20, 6-Chloro-2-(4-methoxybenzylidene)-4-nitrobenzofuran-3(2H)-one] the “type of enzyme inhibition (Lineweaver–Burk plot)” value was “non-competitive”.

Biological target: CIAP (calf intestinal alkaline phosphatase) (Bos taurus, UniProt P19111)
Test: Alkaline phosphatase
Format: biochemical
Conditions: Alkaline phosphatase IC50 ± SEM, CIAP, substrate p-NPP, pH 9.5, 37 °C; mean ± SEM; NA = No activity

Sequence of CIAP (calf intestinal alkaline phosphatase) (P19111 20-506 limits assumed): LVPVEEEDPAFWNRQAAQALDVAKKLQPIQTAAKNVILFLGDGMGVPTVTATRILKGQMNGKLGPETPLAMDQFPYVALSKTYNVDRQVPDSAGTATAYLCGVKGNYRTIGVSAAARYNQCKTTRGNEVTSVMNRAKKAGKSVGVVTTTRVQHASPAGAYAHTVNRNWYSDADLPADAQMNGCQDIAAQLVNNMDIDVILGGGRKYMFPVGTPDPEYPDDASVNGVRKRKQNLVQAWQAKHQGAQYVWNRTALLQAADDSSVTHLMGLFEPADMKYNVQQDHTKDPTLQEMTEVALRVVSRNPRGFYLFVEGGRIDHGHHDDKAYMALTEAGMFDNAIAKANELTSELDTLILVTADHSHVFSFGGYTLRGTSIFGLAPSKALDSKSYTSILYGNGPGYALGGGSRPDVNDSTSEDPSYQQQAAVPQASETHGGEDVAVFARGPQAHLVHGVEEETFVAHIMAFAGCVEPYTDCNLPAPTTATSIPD

`O=C(C=Cc1ccco1)c1cc(Br)cc(Br)c1O` [Compound 1, 1-(3,5-Dibromo-2-hydroxyphenyl)-3-(furan-2-yl)prop-2-en-1-one] and `O=C(C=Cc1ccc(Cl)cc1)c1cc(Br)cc(Br)c1O` [Compound 2, 3-(4-Chlorophenyl)-1-(3,5-dibromo-2-hydroxyphenyl)prop-2-en-1-one] are within 1.5-fold of each other in IC50: 4.31 ± 0.154 µM for the first, 6.23 ± 0.098 µM for the second.

Going from `COc1ccc(C=CC(=O)c2cc(Cl)cc([N+](=O)[O-])c2O)cc1` [Compound 4, 1-(5-Chloro-2-hydroxy-3-nitrophenyl)-3-(4-methoxyphenyl)prop-2-en-1-one] to `O=C(C=Cc1ccc(F)cc1)c1cc(Cl)cc([N+](=O)[O-])c1O` [Compound 5, 1-(5-Chloro-2-hydroxy-3-nitrophenyl)-3-(4-fluorophenyl)prop-2-en-1-one], the IC50 rises from 3.14 ± 0.176 µM to 7.55 ± 0.265 µM (2.4-fold). The first is the more potent here.

Going from `CN(C)c1ccc(C=CC(=O)c2cc(Cl)cc([N+](=O)[O-])c2O)cc1` [Compound 6, 1-(5-Chloro-2-hydroxy-3-nitrophenyl)-3-(4-(dimethylamino)phenyl)prop-2-en-1-one] to `Cc1ccc(C=CC(=O)c2cc(Cl)cc([N+](=O)[O-])c2O)c(C)c1` [Compound 8, 1-(5-Chloro-2-hydroxy-3-nitrophenyl)-3-(2,4-dimethylphenyl)prop-2-en-1-one], the IC50 rises from 3.02 ± 0.087 µM to 12.6 ± 0.298 µM (4.2-fold).

`O=C(C=Cc1cccs1)c1cc(Cl)cc([N+](=O)[O-])c1O` [Compound 9, 1-(5-Chloro-2-hydroxy-3-nitrophenyl)-3-(thiophen-2-yl)prop-2-en-1-one] and `O=C1C(=Cc2cccs2)Oc2cc(Cl)cc([N+](=O)[O-])c21` [Compound 19, 6-Chloro-4-nitro-2-(thiophen-2-ylmethylene)benzofuran-3(2H)-one] are within 1.5-fold of each other in IC50: 8.45 ± 0.245 µM for the first, 5.88 ± 0.083 µM for the second.

`CCCOc1ccc(C=CC(=O)c2cc(Cl)cc([N+](=O)[O-])c2O)cc1OC` [Compound 10, 1-(5-Chloro-2-hydroxy-3-nitrophenyl)-3-(3-methoxy-4-propoxyphenyl)prop-2-en-1-one] and `COc1cc(C=CC(=O)c2cc(Cl)cc([N+](=O)[O-])c2O)ccc1OCc1ccccc1` [Compound 11, 3-(4-(Benzyloxy)-3-methoxyphenyl)-1-(5-chloro-2-hydroxy-3-nitrophenyl)prop-2-en-1-one] are within 1.5-fold of each other in IC50: 6.97 ± 0.097 µM for the first, 9.56 ± 0.263 µM for the second.

Compared with `O=C1C(=Cc2ccc(Cl)cc2)Oc2cc(Br)cc(Br)c21` [Compound 12, 4,6-Dibromo-2-(4-chlorobenzylidene)benzofuran-3(2H)-one], `O=C1C(=Cc2ccc(C(F)(F)F)cc2)Oc2cc(Br)cc(Br)c21` [Compound 13, 4,6-Dibromo-2-(4-(trifluoromethyl)benzylidene)benzofuran-3(2H)-one] is 2.7-fold higher in IC50: 2.16 ± 0.048 µM for the first, 5.79 ± 0.081 µM for the second.

Going from `O=C1C(=Cc2ccco2)Oc2cc(Br)cc(Br)c21` [Compound 14, 4,6-Dibromo-2-(furan-2-ylmethylene)benzofuran-3(2H)-one] to `O=C1C(=Cc2ccc(Cl)cc2)Oc2cc(Cl)cc([N+](=O)[O-])c21` [Compound 16, 6-Chloro-2-(4-chlorobenzylidene)-4-nitrobenzofuran-3(2H)-one], the IC50 falls from 4.66 ± 0.051 µM to 2.13 ± 0.034 µM (2.2-fold).

Going from `CN(C)c1ccc(C=C2Oc3cc(Cl)cc([N+](=O)[O-])c3C2=O)cc1` [Compound 15, 6-Chloro-2-(4-(dimethylamino)benzylidene)-4-nitrobenzofuran-3(2H)-one] to `O=C1C(=Cc2ccc(F)cc2)Oc2cc(Cl)cc([N+](=O)[O-])c21` [Compound 17, 6-Chloro-2-(4-fluorobenzylidene)-4-nitrobenzofuran-3(2H)-one], the IC50 rises from 2.15 ± 0.056 µM to 4.88 ± 0.086 µM (2.3-fold). The first is the more potent here.

`Cc1ccc(C=C2Oc3cc(Cl)cc([N+](=O)[O-])c3C2=O)c(C)c1` [Compound 18, 6-Chloro-2-(2,4-dimethylbenzylidene)-4-nitrobenzofuran-3(2H)-one] and `COc1ccc(C=C2Oc3cc(Cl)cc([N+](=O)[O-])c3C2=O)cc1` [Compound 20, 6-Chloro-2-(4-methoxybenzylidene)-4-nitrobenzofuran-3(2H)-one] are within 1.5-fold of each other in IC50: 1.15 ± 0.043 µM for the first, 1.05 ± 0.029 µM for the second.

Going from `CCCOc1ccc(C=C2Oc3cc(Cl)cc([N+](=O)[O-])c3C2=O)cc1OC` [Compound 21, 6-Chloro-2-(3-methoxy-4-propoxybenzylidene)-4-nitrobenzofuran-3(2H)-one] to `COc1cc(C=C2Oc3cc(Cl)cc([N+](=O)[O-])c3C2=O)ccc1OCc1ccccc1` [Compound 22, 2-(4-(Benzyloxy)-3-methoxybenzylidene)-6-chloro-4-nitrobenzofuran-3(2H)-one], the IC50 rises from 2.33 ± 0.059 µM to 5.54 ± 0.079 µM (2.4-fold).

Same assay, conditions: ratio of IC50 values vs standard KH2PO4

In the case of `COc1ccc(C=C2Oc3cc(Cl)cc([N+](=O)[O-])c3C2=O)cc1` [Compound 20, 6-Chloro-2-(4-methoxybenzylidene)-4-nitrobenzofuran-3(2H)-one], the “fold higher inhibition compared to KH2PO4” value is reported as ~2.6 fold.

Biological target: AP
Test: not given
Conditions: traditional AP inhibitors; ref 34g; cited from earlier work

Compared with `c1ccc([C@H]2CN3CCSC3=N2)cc1` [levamisole], `Cn1c(=O)c2[nH]cnc2n(C)c1=O` [theophylline] is 5.1-fold higher in Ki: 16 µM for the first, 82 µM for the second. The first binds more tightly here.

Source: article PMC9042899 (RSC Advances, 2021)
